The record followed here is publication PMC11661184 (bioRxiv, 2024).

Experiment [1] concerns the target 3xFLAG-TurboID-CaM C-lobe (human). In words: proximity labelling.
Experiment [2] has as its system V5-tagged WT CaM. Put plainly: Immunofluorescence co-localization with V5-WT CaM in Neuro2A cells. Format: cell-based, human. To be noted: resting Neuro2A cells, Airyscan. In outline: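 Neuro2A cells were grown in DMEM with 10% FBS, transfected, then placed on poly-L-lysine coverslips for 16-20 h. Cells were fixed in 4% PFA, permeabilised with 0.1% Triton and blocked in 4% BSA. Staining used anti-V5 (1:500), Alexa488 anti-mouse (1:700) and Cy3 anti-FLAG (1:500), each for 45 min at RT. Airyscan images (63x oil) were deconvolved. Per-cell pixel-intensity Pearson's R used thresholds from mono-stained samples. Mean ± SD; two-tailed t-test.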

Experiment [3] deals with CaM (Calmodulin-agarose). In words: CaM-agarose pulldown of TRPA1 constructs. Format: binding. The method, boiled down: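 HEK293T cells were transfected with tagged TRPA1 constructs and lysed after 16-24 h in Tris pH 8.0 buffer containing 5 mM DDM and 500 µM EGTA. Free Ca²⁺ was set with CaCl₂, calculated from EGTA constants. 100 µg lysate was incubated with CaM-agarose for 1 h at 4 °C, washed, then eluted with 5 mM EGTA. Detection was by anti-FLAG or anti-MBP immunoblot, with tubulin input control. Enrichment is relative to the maximum within each replicate.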

Experiment [4] relates to TurboID-CaM C-lobe. In words: Proximity biotinylation in HEK293T cells. It counts as cell-based, human. To be noted: 50 µM biotin 15 min, basal Ca2+; n=4. In outline: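 HEK293T cells co-expressed 3xFLAG-TurboID or 3xFLAG-TurboID-CaM C-lobe with 3xFLAG-hTRPA1 variants. About 48 h post-transfection, 50 uM biotin was added to the culture medium. After 15 min, cells were lysed and proteins captured on anti-FLAG resin (1 h, 4 °C), then eluted with 125 µg/ml 3xFLAG peptide. Biotinylated proteins were detected with HRP-streptavidin (1:50,000).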

Experiment [5] relates to hTRPA1 expressed in Xenopus laevis oocytes. Put plainly: Two-electrode voltage clamp, Ca2+ potentiation and desensitization. Format: cell-based, human. To be noted: for Potentiation by extracellular Ca2+ / Slowing of desensitization versus WT hTRPA1, intracellular Ca2+ chelated / Slowing of potentiation versus WT hTRPA1 / Slowing of desensitization versus WT hTRPA1: 1.8 mM Ca2+; for Potentiation by extracellular Ca2+: comparable peak current amplitudes; for Desensitization time constant / Potentiation time constant: 1.8 mM extracellular Ca2+, n=10 oocytes; for Slowing of desensitization versus WT hTRPA1, intracellular Ca2+ chelated: 500 µM EGTA-AM 20 min. (In general: Two-electrode voltage clamp holds a large cell at a set potential and records current.)

For experiment [6] the test system is unchanged. It counts as cell-based, human.

With “3xFLAG-WT hTRPA1 (wild type human TRPA1) (from UniProt O75762 1-1119) (natural protein)”, in experiment [1], the percent increase in biotinylation with TurboID-CaM C-lobe against free TurboID was 40%.

B1: WT hTRPA1: wild type human TRPA1 channel (protein)
chain: MKRSLRKMWRPGEKKEPQGVVYEDVPDDTEDFKESLKVVFEGSAYGLQNFNKQKKLKRCDDMDTFFLHYAAAEGQIELMEKITRDSSLEVLHEMDDYGNTPLHCAVEKNQIESVKFLLSRGANPNLRNFNMMAPLHIAVQGMNNEVMKVLLEHRTIDVNLEGENGNTAVIIACTTNNSEALQILLKKGAKPCKSNKWGCFPIHQAAFSGSKECMEIILRFGEEHGYSRQLHINFMNNGKATPLHLAVQNGDLEMIKMCLDNGAQIDPVEKGRCTAIHFAATQGATEIVKLMISSYSGSVDIVNTTDGCHETMLHRASLFDHHELADYLISVGADINKIDSEGRSPLILATASASWNIVNLLLSKGAQVDIKDNFGRNFLHLTVQQPYGLKNLRPEFMQMQQIKELVMDEDNDGCTPLHYACRQGGPGSVNNLLGFNVSIHSKSKDKKSPLHFAASYGRINTCQRLLQDISDTRLLNEGDLHGMTPLHLAAKNGHDKVVQLLLKKGALFLSDHNGWTALHHASMGGYTQTMKVILDTNLKCTDRLDEDGNTALHFAAREGHAKAVALLLSHNADIVLNKQQASFLHLALHNKRKEVVLTIIRSKRWDECLKIFSHNSPGNKCPITEMIEYLPECMKVLLDFCMLHSTEDKSCRDYYIEYNFKYLQCPLEFTKKTPTQDVIYEPLTALNAMVQNNRIELLNHPVCKEYLLMKWLAYGFRAHMMNLGSYCLGLIPMTILVVNIKPGMAFNSTGIINETSDHSEILDTTNSYLIKTCMILVFLSSIFGYCKEAGQIFQQKRNYFMDISNVLEWIIYTTGIIFVLPLFVEIPAHLQWQCGAIAVYFYWMNFLLYLQRFENCGIFIVMLEVILKTLLRSTVVFIFLLLAFGLSFYILLNLQDPFSSPLLSIIQTFSMMLGDINYRESFLEPYLRNELAHPVLSFAQLVSFTIFVPIVLMNLLIGLAVGDIAEVQKHASLKRIAMQVELHTSLEKKLPLWFLRKVDQKSTIVYPNKPRSGGMLFHIFCFLFCTGEIRQEIPNADKSLEMEILKQKYRLKDLTFLLEKQHELIKLIIQKMEIISETEDDDSHCSFQDRFKKEQMEQRNSRWNTVLRAVKAKTHHLEP
Take B1: in experiment [2], the “Co-localization with WT CaM (deconvolved IF images)” value is recorded as “pronounced co-localization”. Further, the “CaM binding (CaM-agarose enrichment)” value in experiment [3] (0.1 µM Ca2+ (resting cytosolic), HEK293T lysate, immunoblot, n=11) is “robust interaction”; in experiment [3] (absence of Ca2+ (0 µM), HEK293T lysate, immunoblot) it was “failed to bind CaM”; in experiment [3] (intermediate (500 µM) and extracellular (2 mM) Ca2+, n=11) it was “stepwise decrease in binding”. The “Increase in TRPA1 biotinylation with TurboID-CaM C-lobe versus TurboID” value in experiment [4] was “approximately 40%”. Further, in experiment [5] (250 µM AITC, 125 µM niflumic acid, n=9), the “Desensitization with 10 mM versus 1.8 mM extracellular Ca2+” value was “desensitize faster”. Besides, the “Potentiation by extracellular Ca2+” value in experiment [5] (250 µM AITC) is “rapid potentiation”. Besides, the Desensitization time constant is 12.5 s in experiment [5] (+80 mV, 250 µM AITC) and 11.9 s in experiment [5] (−80 mV, 250 µM AITC). Further, the Potentiation time constant stood at 2.2 s in experiment [5] (+80 mV, 250 µM AITC) and 2.7 s in experiment [5] (−80 mV, 250 µM AITC). Also, in experiment [5] (within 25 seconds of 1.8 mM Ca2+), the “Desensitization after extracellular Ca2+ addition” value is listed as “nearly complete desensitization”.

B2: W1103A hTRPA1: hTRPA1 with W1103 mutated to alanine (protein)
chain: MKRSLRKMWRPGEKKEPQGVVYEDVPDDTEDFKESLKVVFEGSAYGLQNFNKQKKLKRCDDMDTFFLHYAAAEGQIELMEKITRDSSLEVLHEMDDYGNTPLHCAVEKNQIESVKFLLSRGANPNLRNFNMMAPLHIAVQGMNNEVMKVLLEHRTIDVNLEGENGNTAVIIACTTNNSEALQILLKKGAKPCKSNKWGCFPIHQAAFSGSKECMEIILRFGEEHGYSRQLHINFMNNGKATPLHLAVQNGDLEMIKMCLDNGAQIDPVEKGRCTAIHFAATQGATEIVKLMISSYSGSVDIVNTTDGCHETMLHRASLFDHHELADYLISVGADINKIDSEGRSPLILATASASWNIVNLLLSKGAQVDIKDNFGRNFLHLTVQQPYGLKNLRPEFMQMQQIKELVMDEDNDGCTPLHYACRQGGPGSVNNLLGFNVSIHSKSKDKKSPLHFAASYGRINTCQRLLQDISDTRLLNEGDLHGMTPLHLAAKNGHDKVVQLLLKKGALFLSDHNGWTALHHASMGGYTQTMKVILDTNLKCTDRLDEDGNTALHFAAREGHAKAVALLLSHNADIVLNKQQASFLHLALHNKRKEVVLTIIRSKRWDECLKIFSHNSPGNKCPITEMIEYLPECMKVLLDFCMLHSTEDKSCRDYYIEYNFKYLQCPLEFTKKTPTQDVIYEPLTALNAMVQNNRIELLNHPVCKEYLLMKWLAYGFRAHMMNLGSYCLGLIPMTILVVNIKPGMAFNSTGIINETSDHSEILDTTNSYLIKTCMILVFLSSIFGYCKEAGQIFQQKRNYFMDISNVLEWIIYTTGIIFVLPLFVEIPAHLQWQCGAIAVYFYWMNFLLYLQRFENCGIFIVMLEVILKTLLRSTVVFIFLLLAFGLSFYILLNLQDPFSSPLLSIIQTFSMMLGDINYRESFLEPYLRNELAHPVLSFAQLVSFTIFVPIVLMNLLIGLAVGDIAEVQKHASLKRIAMQVELHTSLEKKLPLWFLRKVDQKSTIVYPNKPRSGGMLFHIFCFLFCTGEIRQEIPNADKSLEMEILKQKYRLKDLTFLLEKQHELIKLIIQKMEIISETEDDDSHCSFQDRFKKEQMEQRNSRANTVLRAVKAKTHHLEP
As to B2, the “AITC sensitivity versus WT hTRPA1” value in experiment [6] (Ca2+-free) is recorded as “slightly reduced AITC sensitivities”. Moreover, in experiment [6] (absence of Ca2+, activation and closing at +80 mV, n=8), the “Gating kinetics and peak current amplitudes” value is given as “not significantly different from WT hTRPA1”. The “CaM binding at basal Ca2+ concentration” value in experiment [3] (basal Ca2+, n=3 independent experiments) was “completely ablated CaM binding”. The “TRPA1 biotinylation with TurboID-CaM C-lobe” value in experiment [4] is reported as “loss in biotinylation”. The “Faster desensitization rate with 10 mM than with 1.8 mM extracellular Ca2+” value in experiment [5] (250 µM AITC, 125 µM niflumic acid, n=10 or 11) was “approximately 3 fold”. The “Potentiation by extracellular Ca2+” value in experiment [5] (250 µM AITC) is listed as “rapid potentiation”. Further, the “Slower desensitization than WT hTRPA1 with 1.8 mM Ca2+” value in experiment [5] (250 µM AITC, 10 mM extracellular Ca2+, 125 µM niflumic acid) is “approximately 4 fold”. The “Desensitization profile with buffered intracellular Ca2+” value in experiment [5] (500 µM EGTA-AM 20 min pre-incubation) was “delayed desensitization profile compared to WT hTRPA1 channels and a faster desensitization profile than W1103A hTRPA1 channels without intracellular Ca^2+ buffering”. Moreover, in experiment [5] (500 µM EGTA-AM, n=8), the “Potentiation kinetics versus WT hTRPA1, buffered intracellular Ca2+” value is given as “did not exhibit a significant change to potentiation kinetics”. Moreover, the “Residual activity after extracellular Ca2+ (of initial activity)” value in experiment [5] (5 minutes after 1.8 mM extracellular Ca2+, n=10 or 12 oocytes) is given as 10–20%. Also, the “Increase in translocated charge versus WT hTRPA1” value turned out to be 10 fold in experiment [5] (+80 mV) and 20 fold in experiment [5] (−80 mV). Besides, the “Slowing of desensitization versus WT hTRPA1, intracellular Ca2+ chelated” value in experiment [5] (+80 mV, n=8) amounted to 10.5 fold; in experiment [5] (−80 mV, n=8), 10.7 fold. The “Slowing of potentiation versus WT hTRPA1” value in experiment [5] (+80 mV) was ~ 1.8 fold; in experiment [5] (−80 mV), ~ 3 fold. Further, the “Slowing of desensitization versus WT hTRPA1” value is on record as 20 fold in experiment [5] (+80 mV, n=10 or 12 oocytes) and 15 fold in experiment [5] (−80 mV, n=10 or 12 oocytes).
